Each structure is given as a SMILES string. In brackets after ≈: the same amount, converted by molar mass. Activity calls are given as the source filed them.

For experiment [1], the system named is Candida albicans. In words: Antimicrobial activity against Candida albicans isolate R obtained from urine of patient 38 days after admission by Etest. In kind it is functional. Summed up: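 Etest on RPMI 1640 agar with 2% glucose, performed according to the manufacturer's recommendations.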
Another experiment has as its system Kluyveromyces marxianus. In words: Antimicrobial activity against Candida kefyr after 24 hrs by M27-A3 method. In kind it is functional.
The test system of another experiment is Candida parapsilosis. In words: Antimicrobial activity against Candida parapsilosis after 48 hrs by Etest. In kind it is functional. The following applies: Lodderomyces parapsilosis.
Experiment [2] relates to Candida albicans. Kind of experiment: Antimicrobial activity against Candida albicans isolate R infected in NMRI mouse assessed as decrease in kidney bacterial burden at 6 mg/kg, ip measured on day 4. In kind it is functional, organism-based. Also on record: dose 6 mg/kg. In short, it runs like this:
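NMRI mice (26 to 30 g), seven per group, were infected intravenously on day 0 with 1×10^5 CFU. They received caspofungin ip on days 1 to 3 in 0.5 ml; saline-treated mice served as controls. On day 4 the kidneys were removed and homogenized, and 10-fold dilutions were spot plated. Results are log10 CFU/ml homogenate (detection limit 50 CFU/ml), compared by Mann-Whitney test.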

Experiment [3] relates to Candida tropicalis. In words: Antimicrobial activity against Candida tropicalis after 48 hrs by 80% endpoint M27-A2 method. In kind it is functional.
For another experiment, the system named is Clavispora lusitaniae. Kind of experiment: Antimicrobial activity against Candida lusitaniae after 48 hrs by 80% endpoint M27-A method.
Experiment [4] has as its system Candida albicans. Kind of experiment: Antimicrobial activity against Candida albicans obtained from tracheal suction of patient 24 days after admission by EUCAST microdilution method. Particulars: Trachea, 576 h. In kind it is functional. In short, it runs like this:
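EUCAST broth microdilution, plates read spectrophotometrically at 490 nm. MIC is the lowest dilution giving 50% growth inhibition. C. krusei […] control included in each run.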
For orientation: Dilution methods test growth across graded concentrations, often in twofold steps.

In experiment [5] the test system is Candida tropicalis. In words: Antimicrobial activity against Candida tropicalis after 48 hrs by Etest. In kind it is functional.
The subject of experiment [6] is Candida albicans. Kind of experiment: Antimicrobial activity against Candida albicans isolate C after 48 hrs by Etest. In kind it is functional. Summed up:
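Etest on RPMI 1640 agar with 2% glucose, run per the manufacturer's instructions. Index and control clinical blood isolates were tested in parallel.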

Experiment [7] relates to Candida albicans. In words: Antimicrobial activity against Candida albicans isolate R at 5 ug/ml grown on RPMI 1640 medium after 48 hrs by disk diffusion method. In kind it is functional. Summed up:
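Disk diffusion on 90-mm RPMI 1640 with 2% glucose agar or on Mueller-Hinton agar. Plates were swabbed in three directions with a yeast suspension of 1–5 × 10^6 cells/ml. Paper disks (6 mm) held 1, 5 or 25 µg drug. Zone diameters were read at 24 and 48 h; values are means of two experiments.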
On the technique in general: Agar diffusion results depend on both activity and mobility in agar.

For a further experiment, the system named is Nakaseomyces glabratus. Kind of experiment: Antimicrobial activity against Candida glabrata after 48 hrs by Etest. In kind it is functional.

A word on the MIC: it is the smallest concentration in the dilution series that meets the test's criterion for growth inhibition. A high value points to weaker potency. As a reminder, the MIC90 is an inhibitory concentration at the 90% level, which refers to growth in some studies and to a panel of isolates in others. On to `CC[C@H](C)C[C@H](C)CCCCCCCCC(=O)N[C@H]1C[C@@H](O)[C@@H](NCCN)NC(=O)[C@@H]2[C@@H](O)CCN2C(=O)[C@H]([C@H](O)CCN)NC(=O)[C@H]([C@H](O)[C@@H](O)c2ccc(O)cc2)NC(=O)[C@@H]2C[C@@H](O)CN2C(=O)[C@H]([C@@H](C)O)NC1=O` [CASPOFUNGIN], for which the values for the MIC with Candida albicans [1], in the experiment with Candida albicans [4] and against Candida albicans [6] were more than 32 µg/mL, 0.25 µg/mL (≈ 0.229 µM) and 0.06 µg/mL (≈ 0.0549 µM), respectively. In addition, the MIC90 against Kluyveromyces marxianus came to 0.015 µg/mL (≈ 0.0137 µM); against Candida parapsilosis, 2 µg/mL (≈ 1.83 µM); in the experiment with Candida tropicalis [3] it was 0.5 µg/mL (≈ 0.457 µM); against Clavispora lusitaniae, 1 µg/mL (≈ 0.915 µM); against Candida tropicalis [5] it was 0.5 µg/mL (≈ 0.457 µM); in the experiment on Nakaseomyces glabratus, 0.25 µg/mL (≈ 0.229 µM). The outcome with Candida albicans [2] was inactive. The “inhibition zone (IZ)” value in the experiment on Candida albicans [7] turned out to be 6.2 mm.

Source of the values: ChEMBL document CHEMBL1629654, “Breakthrough Aspergillus fumigatus and Candida albicans double infection during caspofungin treatment: laboratory characteristics and implication for susceptibility testing” (2009).
